Results published in ChEMBL document CHEMBL4334458, “Design, synthesis and antibacterial evaluation of novel 15-membered 11a-azahomoclarithromycin derivatives with the 1, 2, 3-triazole side chain” (Eur J Med Chem, 2019).
Converted amounts (≈) assume the structure as drawn.

Tests used:
Type in all cases: functional
[1] = test system: Streptococcus pyogenes; assay: Antibacterial activity against erythromycin-susceptible Streptococcus pyogenes 1 clinical isolate incubated for 24 hrs by broth dilution method
In short: (§1)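 CLSI broth microdilution in cation-adjusted Mueller-Hinton broth. Twofold dilutions spanned 0.25–128 or 0.5–256 µg/mL, with CAM and AZM as controls. Log-phase bacteria were added and incubated 24 h at 37 °C. MIC was read by turbidity as the concentration of the last clear well.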

[2] = test system: Streptococcus pneumoniae; assay: Antibacterial activity against erythromycin-resistant Streptococcus pneumoniae B1 expressing the ermB incubated for 24 hrs by broth dilution method
[3] = test system: Pseudomonas aeruginosa; assay: Antibacterial activity against penicillin-susceptible Pseudomonas aeruginosa ATCC 27853 incubated for 24 hrs by broth dilution method; conditions: ATCC 27853, 24 h; in short: as §1
[4] = test system: Staphylococcus aureus; assay: Antibacterial activity against methicillin-resistant Staphylococcus aureus ATCC 43300 incubated for 24 hrs by broth dilution method; conditions: ATCC 43300, 24 h
[5] = test system: Escherichia coli; assay: Antibacterial activity against penicillin-susceptible Escherichia coli ATCC 25922 incubated for 24 hrs by broth dilution method; conditions: ATCC 25922, 24 h; in short: as §1
[6] = test system: Streptococcus pneumoniae; assay: Antibacterial activity against erythromycin-resistant Streptococcus pneumoniae AB11 expressing the ermB and mefA incubated for 24 hrs by broth dilution method
[7] = test system: Staphylococcus aureus; assay: Antibacterial activity against penicillin-resistant Staphylococcus aureus ATCC 31007 incubated for 24 hrs by broth dilution method; conditions: ATCC 31007, 24 h
[8] = test system: Staphylococcus aureus; assay: Antibacterial activity against erythromycin-susceptible Staphylococcus aureus ATCC 25923 incubated for 24 hrs by broth dilution method; conditions: ATCC 25923, 24 h; in short: as §1
[9] = test system: Streptococcus pyogenes; assay: Antibacterial activity against erythromycin-resistant Streptococcus pyogenes 2 clinical isolate incubated for 24 hrs by broth dilution method
[10] = test system: Bacillus subtilis; assay: Antibacterial activity against penicillin-susceptible Bacillus subtilis ATCC 9372 incubated for 24 hrs by broth dilution method; conditions: ATCC 9372, 24 h; in short: as §1

SMILES | MIC [1] [µg/mL] | MIC [2] [µg/mL] | MIC [3] [µg/mL] | MIC [4] [µg/mL] | MIC [5] [µg/mL] | MIC [6] [µg/mL] | MIC [7] [µg/mL] | MIC [8] [µg/mL] | MIC [9] [µg/mL] | MIC [10] [µg/mL]
CO[C@]1(C)C[C@@H](C)[C@H](O)[C@H](C)CN(C)C[C@H](COCc2cn(-c3cccc(C(F)(F)F)c3)nn2)OC(=O)[C@H](C)[C@@H](O[C@H]2C[C@@](C)(OC)[C@@H](O)[C@H](C)O2)[C@H](C)[C@H]1O[C@@H]1O[C@H](C)C[C@H](N(C)C)[C@H]1O | 2 (≈ 2.08 µM) | 128 (≈ 133 µM) | 16 (≈ 16.7 µM) | 256 (≈ 267 µM) | 64 (≈ 66.7 µM) | 64 (≈ 66.7 µM) | 256 (≈ 267 µM) | 1 (≈ 1.04 µM) | 64 (≈ 66.7 µM) | 1 (≈ 1.04 µM)
CO[C@]1(C)C[C@@H](C)[C@H](O)[C@H](C)CN(C)C[C@@H](COCc2cn(-c3cccc(C(F)(F)F)c3)nn2)OC(=O)[C@H](C)[C@@H](O[C@H]2C[C@@](C)(OC)[C@@H](O)[C@H](C)O2)[C@H](C)[C@H]1O[C@@H]1O[C@H](C)C[C@H](N(C)C)[C@H]1O | 4 (≈ 4.17 µM) | 32 (≈ 33.3 µM) | > 128 | 32 (≈ 33.3 µM) | 128 (≈ 133 µM) | 16 (≈ 16.7 µM) | 64 (≈ 66.7 µM) | 8 (≈ 8.33 µM) | 32 (≈ 33.3 µM) | 2 (≈ 2.08 µM)
CO[C@]1(C)C[C@@H](C)[C@H](O)[C@H](C)CN(C)C[C@@H](COCc2cn(-c3ccc(OC(F)(F)F)cc3)nn2)OC(=O)[C@H](C)[C@@H](O[C@H]2C[C@@](C)(OC)[C@@H](O)[C@H](C)O2)[C@H](C)[C@H]1O[C@@H]1O[C@H](C)C[C@H](N(C)C)[C@H]1O | 4 (≈ 4.1 µM) | 32 (≈ 32.8 µM) | > 128 | 32 (≈ 32.8 µM) | 128 (≈ 131 µM) | 16 (≈ 16.4 µM) | 64 (≈ 65.6 µM) | 4 (≈ 4.1 µM) | 32 (≈ 32.8 µM) | 2 (≈ 2.05 µM)
CCc1ccc(-n2cc(COC[C@H]3CN(C)C[C@@H](C)[C@@H](O)[C@H](C)C[C@@](C)(OC)[C@H](O[C@@H]4O[C@H](C)C[C@H](N(C)C)[C@H]4O)[C@@H](C)[C@H](O[C@H]4C[C@@](C)(OC)[C@@H](O)[C@H](C)O4)[C@@H](C)C(=O)O3)nn2)cc1 | 0.5 (≈ 0.543 µM) | 128 (≈ 139 µM) | 16 (≈ 17.4 µM) | 128 (≈ 139 µM) | 64 (≈ 69.6 µM) | 32 (≈ 34.8 µM) | 128 (≈ 139 µM) | 0.5 (≈ 0.543 µM) | 64 (≈ 69.6 µM) | ≤ 0.25
CO[C@]1(C)C[C@@H](C)[C@H](O)[C@H](C)CN(C)C[C@@H](COCc2cn(-c3ccccn3)nn2)OC(=O)[C@H](C)[C@@H](O[C@H]2C[C@@](C)(OC)[C@@H](O)[C@H](C)O2)[C@H](C)[C@H]1O[C@@H]1O[C@H](C)C[C@H](N(C)C)[C@H]1O | 2 (≈ 2.24 µM) | > 256 | 128 (≈ 143 µM) | > 256 | 128 (≈ 143 µM) | 128 (≈ 143 µM) | > 256 | 2 (≈ 2.24 µM) | 128 (≈ 143 µM) | 0.5 (≈ 0.56 µM)
CCc1ccc(-n2cc(COC[C@@H]3CN(C)C[C@@H](C)[C@@H](O)[C@H](C)C[C@@](C)(OC)[C@H](O[C@@H]4O[C@H](C)C[C@H](N(C)C)[C@H]4O)[C@@H](C)[C@H](O[C@H]4C[C@@](C)(OC)[C@@H](O)[C@H](C)O4)[C@@H](C)C(=O)O3)nn2)cc1 | 4 (≈ 4.35 µM) | 32 (≈ 34.8 µM) | 128 (≈ 139 µM) | 64 (≈ 69.6 µM) | 128 (≈ 139 µM) | 32 (≈ 34.8 µM) | 64 (≈ 69.6 µM) | 4 (≈ 4.35 µM) | 32 (≈ 34.8 µM) | 2 (≈ 2.17 µM)
CO[C@]1(C)C[C@@H](C)[C@H](O)[C@H](C)CN(C)C[C@@H](COCc2cn(-c3ccccc3)nn2)OC(=O)[C@H](C)[C@@H](O[C@H]2C[C@@](C)(OC)[C@@H](O)[C@H](C)O2)[C@H](C)[C@H]1O[C@@H]1O[C@H](C)C[C@H](N(C)C)[C@H]1O | 1 (≈ 1.12 µM) | 256 (≈ 287 µM) | 128 (≈ 143 µM) | 256 (≈ 287 µM) | 128 (≈ 143 µM) | 64 (≈ 71.7 µM) | > 256 | 1 (≈ 1.12 µM) | 64 (≈ 71.7 µM) | 1 (≈ 1.12 µM)
CO[C@]1(C)C[C@@H](C)[C@H](O)[C@H](C)CN(C)C[C@H](Cn2cc(-c3ccc(Cl)cc3)nn2)OC(=O)[C@H](C)[C@@H](O[C@H]2C[C@@](C)(OC)[C@@H](O)[C@H](C)O2)[C@H](C)[C@H]1O[C@@H]1O[C@H](C)C[C@H](N(C)C)[C@H]1O | 0.12 (≈ 0.134 µM) | 128 (≈ 143 µM) | 64 (≈ 71.4 µM) | 128 (≈ 143 µM) | 32 (≈ 35.7 µM) | 128 (≈ 143 µM) | 128 (≈ 143 µM) | 2 (≈ 2.23 µM) | 64 (≈ 71.4 µM) | 1 (≈ 1.12 µM)
CCCCc1ccc(-c2cn(C[C@@H]3COC(=O)[C@H](C)[C@@H](O[C@H]4C[C@@](C)(OC)[C@@H](O)[C@H](C)O4)[C@H](C)[C@@H](O[C@@H]4O[C@H](C)C[C@H](N(C)C)[C@H]4O)[C@](C)(OC)C[C@@H](C)[C@H](O)[C@H](C)CN3C)nn2)cc1 | 16 (≈ 17.4 µM) | 64 (≈ 69.7 µM) | > 128 | 128 (≈ 139 µM) | 128 (≈ 139 µM) | 64 (≈ 69.7 µM) | 64 (≈ 69.7 µM) | 128 (≈ 139 µM) | 16 (≈ 17.4 µM) | 32 (≈ 34.8 µM)
CO[C@]1(C)C[C@@H](C)[C@H](O)[C@H](C)CN(C)C[C@H](COCc2cn(-c3ccc(C)cc3)nn2)OC(=O)[C@H](C)[C@@H](O[C@H]2C[C@@](C)(OC)[C@@H](O)[C@H](C)O2)[C@H](C)[C@H]1O[C@@H]1O[C@H](C)C[C@H](N(C)C)[C@H]1O | 1 (≈ 1.1 µM) | 256 (≈ 283 µM) | 16 (≈ 17.7 µM) | 256 (≈ 283 µM) | 64 (≈ 70.6 µM) | 64 (≈ 70.6 µM) | 256 (≈ 283 µM) | 0.5 (≈ 0.552 µM) | 64 (≈ 70.6 µM) | ≤ 0.25
COc1ccc(-c2cn(C[C@@H]3COC(=O)[C@H](C)[C@@H](O[C@H]4C[C@@](C)(OC)[C@@H](O)[C@H](C)O4)[C@H](C)[C@@H](O[C@@H]4O[C@H](C)C[C@H](N(C)C)[C@H]4O)[C@](C)(OC)C[C@@H](C)[C@H](O)[C@H](C)CN3C)nn2)cc1 | 4 (≈ 4.48 µM) | 128 (≈ 143 µM) | > 128 | 128 (≈ 143 µM) | > 128 | 128 (≈ 143 µM) | 32 (≈ 35.9 µM) | 64 (≈ 71.7 µM) | 128 (≈ 143 µM) | 32 (≈ 35.9 µM)
COc1ccc(-c2cn(C[C@H]3CN(C)C[C@@H](C)[C@@H](O)[C@H](C)C[C@@](C)(OC)[C@H](O[C@@H]4O[C@H](C)C[C@H](N(C)C)[C@H]4O)[C@@H](C)[C@H](O[C@H]4C[C@@](C)(OC)[C@@H](O)[C@H](C)O4)[C@@H](C)C(=O)O3)nn2)cc1 | 0.12 (≈ 0.135 µM) | > 256 | 64 (≈ 71.7 µM) | > 256 | 32 (≈ 35.9 µM) | 256 (≈ 287 µM) | > 256 | 1 (≈ 1.12 µM) | 128 (≈ 143 µM) | 1 (≈ 1.12 µM)
CO[C@]1(C)C[C@@H](C)[C@H](O)[C@H](C)CN(C)[C@@H](Cn2cc(-c3ccccn3)nn2)COC(=O)[C@H](C)[C@@H](O[C@H]2C[C@@](C)(OC)[C@@H](O)[C@H](C)O2)[C@H](C)[C@H]1O[C@@H]1O[C@H](C)C[C@H](N(C)C)[C@H]1O | 16 (≈ 18.5 µM) | > 256 | > 128 | > 256 | > 128 | 256 (≈ 297 µM) | > 256 | 64 (≈ 74.2 µM) | 256 (≈ 297 µM) | 32 (≈ 37.1 µM)
CO[C@]1(C)C[C@@H](C)[C@H](O)[C@H](C)CN(C)C[C@@H](COCc2cn(-c3ccc(C)cc3)nn2)OC(=O)[C@H](C)[C@@H](O[C@H]2C[C@@](C)(OC)[C@@H](O)[C@H](C)O2)[C@H](C)[C@H]1O[C@@H]1O[C@H](C)C[C@H](N(C)C)[C@H]1O | 4 (≈ 4.41 µM) | 128 (≈ 141 µM) | 128 (≈ 141 µM) | 128 (≈ 141 µM) | 128 (≈ 141 µM) | 64 (≈ 70.6 µM) | 256 (≈ 283 µM) | 4 (≈ 4.41 µM) | 32 (≈ 35.3 µM) | 2 (≈ 2.21 µM)
CCCc1ccc(-n2cc(COC[C@H]3CN(C)C[C@@H](C)[C@@H](O)[C@H](C)C[C@@](C)(OC)[C@H](O[C@@H]4O[C@H](C)C[C@H](N(C)C)[C@H]4O)[C@@H](C)[C@H](O[C@H]4C[C@@](C)(OC)[C@@H](O)[C@H](C)O4)[C@@H](C)C(=O)O3)nn2)cc1 | 1 (≈ 1.07 µM) | 64 (≈ 68.5 µM) | 16 (≈ 17.1 µM) | 128 (≈ 137 µM) | 64 (≈ 68.5 µM) | 32 (≈ 34.3 µM) | 128 (≈ 137 µM) | 0.5 (≈ 0.535 µM) | 64 (≈ 68.5 µM) | 0.5 (≈ 0.535 µM)
CCCCc1ccc(-c2cn(C[C@H]3CN(C)C[C@@H](C)[C@@H](O)[C@H](C)C[C@@](C)(OC)[C@H](O[C@@H]4O[C@H](C)C[C@H](N(C)C)[C@H]4O)[C@@H](C)[C@H](O[C@H]4C[C@@](C)(OC)[C@@H](O)[C@H](C)O4)[C@@H](C)C(=O)O3)nn2)cc1 | 0.06 (≈ 0.0653 µM) | 16 (≈ 17.4 µM) | 64 (≈ 69.7 µM) | 16 (≈ 17.4 µM) | 128 (≈ 139 µM) | 32 (≈ 34.8 µM) | 32 (≈ 34.8 µM) | 1 (≈ 1.09 µM) | 16 (≈ 17.4 µM) | 1 (≈ 1.09 µM)
CO[C@]1(C)C[C@@H](C)[C@H](O)[C@H](C)CN(C)[C@@H](Cn2cc(-c3ccc(F)cc3)nn2)COC(=O)[C@H](C)[C@@H](O[C@H]2C[C@@](C)(OC)[C@@H](O)[C@H](C)O2)[C@H](C)[C@H]1O[C@@H]1O[C@H](C)C[C@H](N(C)C)[C@H]1O | 16 (≈ 18.2 µM) | 256 (≈ 291 µM) | > 128 | 128 (≈ 145 µM) | > 128 | 128 (≈ 145 µM) | 128 (≈ 145 µM) | 64 (≈ 72.7 µM) | 128 (≈ 145 µM) | 32 (≈ 36.4 µM)
